Source: ChEMBL document CHEMBL4406852, “Combating fluconazole-resistant fungi with novel β-azole-phenylacetone derivatives” (Eur J Med Chem, 2019)
In brackets after ≈: the same amount, converted by molar mass.

Experiments:
Format in all cases: functional
[1] = system: Candida albicans; assay: Antifungal activity against Candida albicans GIM 2.194 assessed as reduction in fungal growth incubated for 24 hrs by serial dilution method; details: GIM 2.194, 24 h
Outline: (§1)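 MIC by CLSI broth microdilution in RPMI 1640 buffered to pH 7.0 with MOPS. Compounds dissolved in DMSO and serially diluted to final 0.03–16 or 0.125–64 µg/mL. Inoculum 1–5 × 10^3 CFU/mL. Incubation 35 °C, 24 h. Drug-free growth and fungus-free blank controls. MIC is the lowest concentration preventing visible growth.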

[2] = system: Candida parapsilosis; assay: Antifungal activity against Candida parapsilosis GIM 2.190 assessed as reduction in fungal growth incubated for 24 hrs by serial dilution method; details: Lodderomyces parapsilosis, GIM 2.190, 24 h; outline: as §1
[3] = system: Candida tropicalis; assay: Antifungal activity against Candida tropicalis GIM 2.183 assessed as reduction in fungal growth incubated for 24 hrs by serial dilution method; details: GIM 2.183, 24 h; outline: as §1
[4] = system: Candida albicans; assay: Antifungal activity against fluconazole-resistant Candida albicans CaR assessed as reduction in fungal growth incubated for 24 hrs by serial dilution method
Outline: (§2)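 Fluconazole-resistant C. albicans clinical isolates (17# and CaR from AIDS patients; 632, 901, 904 from clinic) tested by CLSI broth dilution MIC in RPMI 1640 buffered to pH 7.0 with MOPS. Compounds dissolved in DMSO, serially diluted to final 0.03–16 or 0.125–64 μg/mL; inoculum 1–5 × 10^3 CFU/mL; 35 °C, 24 h. MIC = lowest concentration inhibiting visible growth; fluconazole and itraconazole as controls.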

[5] = system: Nakaseomyces glabratus; assay: Antifungal activity against Candida glabrata assessed as reduction in fungal growth incubated for 24 hrs by serial dilution method; outline: as §1
[6] = system: Candida albicans; assay: Antifungal activity against Candida albicans SC5314 assessed as reduction in fungal growth incubated for 24 hrs by serial dilution method; details: SC5314, 24 h; outline: as §1
[7] = system: Candida albicans; assay: Antifungal activity against fluconazole-resistant Candida albicans 901 assessed as reduction in fungal growth incubated for 24 hrs by serial dilution method; details: Candida albicans, 901, 24 h; outline: as §2
[8] = system: Candida albicans; assay: Antifungal activity against fluconazole-resistant Candida albicans 632 assessed as reduction in fungal growth incubated for 24 hrs by serial dilution method; details: Candida albicans, 632, 24 h; outline: as §2
[9] = system: Candida albicans; assay: Antifungal activity against fluconazole-resistant Candida albicans 17 assessed as reduction in fungal growth incubated for 24 hrs by serial dilution method; details: Candida albicans, 17, 24 h; outline: as §2
[10] = system: Candida albicans; assay: Antifungal activity against fluconazole-resistant Candida albicans 904 assessed as reduction in fungal growth incubated for 24 hrs by serial dilution method; details: Candida albicans, 904, 24 h; outline: as §2

Compound | MIC [1] | MIC [2] | MIC [3] | MIC [4] | MIC [5] | MIC [6] | MIC [7] | MIC [8] | MIC [9] | MIC [10]
O=C(NC(Cn1ccnc1)C(=O)c1ccc(F)cc1)c1ccc(-c2ccccc2)c(F)c1 (stereo not drawn) | 0.25 µg/mL (≈ 0.579 µM) | 0.25 µg/mL (≈ 0.579 µM) | 0.25 µg/mL (≈ 0.579 µM) | > 64 µg/mL | 0.5 µg/mL (≈ 1.16 µM) | 0.06 µg/mL (≈ 0.139 µM) | > 64 µg/mL | 4 µg/mL (≈ 9.27 µM) | > 64 µg/mL | 4 µg/mL (≈ 9.27 µM)
O=C(NC(Cn1cncn1)C(=O)c1ccccc1)c1ccc(-c2ccccc2)cc1 (stereo not drawn) | 2 µg/mL (≈ 5.04 µM) | – | 1 µg/mL (≈ 2.52 µM) | – | – | 0.25 µg/mL (≈ 0.631 µM) | – | – | – | –
Cc1ccc(C(=O)C(Cn2ccnc2)NC(=O)c2ccc(-c3ccccc3)cc2)cc1 (stereo not drawn) | 0.125 µg/mL (≈ 0.305 µM) | 0.5 µg/mL (≈ 1.22 µM) | 0.03 µg/mL (≈ 0.0733 µM) | > 64 µg/mL | 0.25 µg/mL (≈ 0.611 µM) | 0.06 µg/mL (≈ 0.147 µM) | 16 µg/mL (≈ 39.1 µM) | > 64 µg/mL | > 64 µg/mL | 32 µg/mL (≈ 78.1 µM)
O=C(NC(Cn1ccnc1)C(=O)c1ccc(Cl)cc1)c1ccc(-c2ccccc2)c(F)c1 (stereo not drawn) | 0.5 µg/mL (≈ 1.12 µM) | 1 µg/mL (≈ 2.23 µM) | 0.06 µg/mL (≈ 0.134 µM) | > 64 µg/mL | 0.5 µg/mL (≈ 1.12 µM) | 0.06 µg/mL (≈ 0.134 µM) | > 64 µg/mL | > 64 µg/mL | > 64 µg/mL | > 64 µg/mL
O=C(NC(Cn1ccnc1)C(=O)c1ccc(Cl)cc1)c1ccc(-c2ccccc2)cc1 (stereo not drawn) | 0.125 µg/mL (≈ 0.291 µM) | 0.25 µg/mL (≈ 0.582 µM) | 0.06 µg/mL (≈ 0.14 µM) | > 64 µg/mL | 0.5 µg/mL (≈ 1.16 µM) | 0.06 µg/mL (≈ 0.14 µM) | 2 µg/mL (≈ 4.65 µM) | 4 µg/mL (≈ 9.3 µM) | > 64 µg/mL | 2 µg/mL (≈ 4.65 µM)
O=C(NC(Cn1ccnc1)C(=O)c1ccccc1F)c1ccc(-c2ccccc2)cc1F (stereo not drawn) | 1 µg/mL (≈ 2.32 µM) | 1 µg/mL (≈ 2.32 µM) | 1 µg/mL (≈ 2.32 µM) | 4 µg/mL (≈ 9.27 µM) | > 64 µg/mL | 0.5 µg/mL (≈ 1.16 µM) | > 64 µg/mL | 8 µg/mL (≈ 18.5 µM) | 8 µg/mL (≈ 18.5 µM) | 2 µg/mL (≈ 4.64 µM)
O=C(NC(Cn1ccnc1)C(=O)c1ccccc1)c1ccc(-c2ccc(F)cc2)cc1 (stereo not drawn) | > 16 µg/mL | > 64 µg/mL | 8 µg/mL (≈ 19.3 µM) | – | > 64 µg/mL | 4 µg/mL (≈ 9.67 µM) | – | – | – | –
O=C(NC(Cn1ccnc1)C(=O)c1ccccc1)c1ccc(-c2ccccc2Cl)cc1 (stereo not drawn) | > 16 µg/mL | > 64 µg/mL | > 16 µg/mL | – | 4 µg/mL (≈ 9.3 µM) | 2 µg/mL (≈ 4.65 µM) | – | – | – | –
O=C(NC(Cn1ccnc1)C(=O)c1ccccc1)c1ccc(-c2ccccc2)c(F)c1 (stereo not drawn) | 0.125 µg/mL (≈ 0.302 µM) | 0.125 µg/mL (≈ 0.302 µM) | 0.06 µg/mL (≈ 0.145 µM) | > 64 µg/mL | 0.25 µg/mL (≈ 0.605 µM) | 0.06 µg/mL (≈ 0.145 µM) | 0.25 µg/mL (≈ 0.605 µM) | 2 µg/mL (≈ 4.84 µM) | > 64 µg/mL | 2 µg/mL (≈ 4.84 µM)
O=C(NC(Cn1ccnc1)C(=O)c1cccc(F)c1)c1ccc(-c2ccccc2)c(F)c1 (stereo not drawn) | 0.25 µg/mL (≈ 0.579 µM) | 1 µg/mL (≈ 2.32 µM) | 1 µg/mL (≈ 2.32 µM) | > 64 µg/mL | 2 µg/mL (≈ 4.64 µM) | 0.125 µg/mL (≈ 0.29 µM) | 0.25 µg/mL (≈ 0.579 µM) | 1 µg/mL (≈ 2.32 µM) | > 64 µg/mL | 0.5 µg/mL (≈ 1.16 µM)
Cc1cc(C(=O)NC(Cn2ccnc2)C(=O)c2ccccc2)ccc1-c1ccccc1 (stereo not drawn) | > 16 µg/mL | > 64 µg/mL | > 16 µg/mL | – | > 64 µg/mL | > 16 µg/mL | – | – | – | –
O=C(NC(Cn1ccnc1)C(=O)c1ccccc1)c1ccc(-c2ccccc2)c(Cl)c1 (stereo not drawn) | > 16 µg/mL | > 64 µg/mL | > 16 µg/mL | – | > 64 µg/mL | > 16 µg/mL | – | – | – | –
O=C(NC(Cn1ccnc1)C(=O)c1cccc(F)c1)c1ccc(-c2ccccc2)cc1 (stereo not drawn) | 0.125 µg/mL (≈ 0.302 µM) | 0.5 µg/mL (≈ 1.21 µM) | 0.25 µg/mL (≈ 0.605 µM) | > 64 µg/mL | 1 µg/mL (≈ 2.42 µM) | 0.06 µg/mL (≈ 0.145 µM) | 0.25 µg/mL (≈ 0.605 µM) | 1 µg/mL (≈ 2.42 µM) | > 64 µg/mL | 0.5 µg/mL (≈ 1.21 µM)
O=C(NC(Cn1ccnc1)C(=O)c1ccccc1)c1ccc(-c2ccccc2)cc1Cl (stereo not drawn) | > 16 µg/mL | > 64 µg/mL | > 16 µg/mL | – | > 64 µg/mL | 8 µg/mL (≈ 18.6 µM) | – | – | – | –
Cc1ccccc1-c1ccc(C(=O)NC(Cn2ccnc2)C(=O)c2ccccc2)cc1 (stereo not drawn) | > 16 µg/mL | > 64 µg/mL | > 16 µg/mL | – | > 64 µg/mL | > 16 µg/mL | – | – | – | –
O=C(NC(Cn1ccnc1)C(=O)c1ccccc1)c1ccc(-c2ccccc2F)cc1 (stereo not drawn) | 1 µg/mL (≈ 2.42 µM) | 2 µg/mL (≈ 4.84 µM) | 0.25 µg/mL (≈ 0.605 µM) | – | 1 µg/mL (≈ 2.42 µM) | 0.5 µg/mL (≈ 1.21 µM) | – | – | – | –
O=C(NC(Cn1ccnc1)C(=O)c1ccccc1)c1ccc(-c2ccccc2)cc1 (stereo not drawn) | 0.125 µg/mL (≈ 0.316 µM) | 0.125 µg/mL (≈ 0.316 µM) | 0.06 µg/mL (≈ 0.152 µM) | > 64 µg/mL | 0.25 µg/mL (≈ 0.632 µM) | 0.06 µg/mL (≈ 0.152 µM) | 0.5 µg/mL (≈ 1.26 µM) | 2 µg/mL (≈ 5.06 µM) | > 64 µg/mL | 1 µg/mL (≈ 2.53 µM)
O=C(NC(Cn1ccnc1)C(=O)c1ccccc1F)c1ccc(-c2ccccc2)c(F)c1 (stereo not drawn) | 0.5 µg/mL (≈ 1.16 µM) | 2 µg/mL (≈ 4.64 µM) | 4 µg/mL (≈ 9.27 µM) | > 64 µg/mL | > 64 µg/mL | 0.5 µg/mL (≈ 1.16 µM) | 0.25 µg/mL (≈ 0.579 µM) | 1 µg/mL (≈ 2.32 µM) | > 64 µg/mL | 0.25 µg/mL (≈ 0.579 µM)
CCC(C)n1ncn(-c2ccc(N3CCN(c4ccc(OCC5COC(Cn6cncn6)(c6ccc(Cl)cc6Cl)O5)cc4)CC3)cc2)c1=O (stereo not drawn) [ITRACONAZOLE] | 0.03 µg/mL (≈ 0.0425 µM) | 0.125 µg/mL (≈ 0.177 µM) | 0.03 µg/mL (≈ 0.0425 µM) | 0.25 µg/mL (≈ 0.354 µM) | 0.125 µg/mL (≈ 0.177 µM) | 0.03 µg/mL (≈ 0.0425 µM) | > 64 µg/mL | > 64 µg/mL | 0.25 µg/mL (≈ 0.354 µM) | > 64 µg/mL
Cc1cccc(-c2ccc(C(=O)NC(Cn3ccnc3)C(=O)c3ccccc3)cc2)c1 (stereo not drawn) | > 16 µg/mL | > 64 µg/mL | > 16 µg/mL | – | > 64 µg/mL | > 16 µg/mL | – | – | – | –
Cc1ccc(-c2ccc(C(=O)NC(Cn3ccnc3)C(=O)c3ccccc3)cc2)cc1 (stereo not drawn) | > 16 µg/mL | > 64 µg/mL | > 16 µg/mL | – | > 64 µg/mL | 2 µg/mL (≈ 4.88 µM) | – | – | – | –
O=C(NC(Cn1ccnc1)C(=O)c1ccccc1)c1ccc(-c2cccc(F)c2)cc1 (stereo not drawn) | 0.5 µg/mL (≈ 1.21 µM) | 1 µg/mL (≈ 2.42 µM) | 0.125 µg/mL (≈ 0.302 µM) | – | > 64 µg/mL | 0.25 µg/mL (≈ 0.605 µM) | – | – | – | –
O=C(NC(Cn1ccnc1)C(=O)c1ccccc1)c1ccc(-c2ccc(Cl)cc2)cc1 (stereo not drawn) | > 16 µg/mL | > 64 µg/mL | > 16 µg/mL | – | > 64 µg/mL | 0.5 µg/mL (≈ 1.16 µM) | – | – | – | –
Cc1cc(-c2ccccc2)ccc1C(=O)NC(Cn1ccnc1)C(=O)c1ccccc1 (stereo not drawn) | > 16 µg/mL | > 64 µg/mL | > 16 µg/mL | – | > 64 µg/mL | > 16 µg/mL | – | – | – | –
